The source made the active and inactive calls. Cut-off read from the data, not from the text of the source, unless noted: active = inhibition above about 30%; inactive = the rest.
What was measured:
[1] = reducers of endogenous Her2 protein level, primary screen, SKBR3 breast tumor cells, AlphaScreen, ATP viability (AID 461;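 active = Her2 level under about 52% in both replicate screens, with viability over 70% of control, limit read from the data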;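 for Her2 level: lower value means less Her2 protein in the cells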;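 for viability: percent of carrier control wells set as 100% viability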); details: 18-24 h, measured here: SKBR3 viability, ATP luminescence, at 10 µM
[2] = target: Receptor tyrosine-protein kinase erbB-2 (Homo sapiens) (UniProt P04626); assay: as above; details: 18-24 h, at 10 µM, stronger effect = lower value
[3] = SK-BR-3 cell growth inhibitors, pilot screen, 24 h, human (AID 572;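 active = viability at or below 10% of carrier control in both of two separate runs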;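 note: compound exposure lasted between 18 and 24 h rather than exactly 24 h; 100% = carrier-treated control wells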); details: SK-BR-3 viability, CellTiter-Glo luminescence, at 10 µM, stronger effect = lower value
[4] = HUVEC growth inhibition – cell-based, human, primary screen (AID 575;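 active = viability at or below 30% in both replicate assays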;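 note: 100% = median of untreated cell wells with 0.1% DMSO on each plate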); details: HUVEC proliferation, CellTiter-Glo luminescence, 72 h; at 10 µM; stronger effect = lower value
Outline: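 system = HUVEC primary cells | amount = 1250 cells/well | buffer or medium = supplemented EBM, 2% fetal bovine serum | dosing = single-point 10 µM, DMSO 0.1% final | times = 72 h compound incubation | detection = CTG luminescence | read-out = % viability relative to median vehicle-well signal on each plate | control set = vehicle and MePR control wells | format = collagen-coated 384-well format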

[5] = growth inhibitors of H69AR lung tumor, primary screen, human, duplicate replicates (AID 580;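 active = viability at or under a set limit in both replicates, limit being median viability minus 3 SD, cut at about 48% in these data, passing the limit was not always enough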;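 note: 100% = mean luminescence of untreated wells and 0% = no signal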); details: H69AR lung tumor cells viability, ATP luminescence, 72 h; at 10 µM; stronger effect = lower value
[6] = reversal of MRP1-mediated doxorubicin resistance, pilot screen, H69AR cells, doxorubicin co-treatment (AID 601;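 active = viability loss from added drug above about 55%, and viability with drug at most 40%, in both replicates, limit read from the data, passing the limit was not always enough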); details: CellTiter-Glo, 72 h, at 10 µM; for differential viability (reversal): stronger effect = higher value
[7] = 384-well plate pilot, post-Golgi transport modulator project, inhibition of yeast transport mutant growth (AID 636; in the data active = inhibition above about 31%); details: absorbance 615 nm, about 18 h, stronger effect = higher value
[8] = growth suppression of yeast trafficking mutant, preliminary HTS, modulators of trafficking downstream of Golgi apparatus project, 1536-format plate, OD 615 nm (AID 637); details: yeast transport mutant growth, absorbance 615 nm, 18 h; stronger effect = higher value
[9] = H69AR cells + 2 uM doxorubicin, measured here: viability with 2 uM doxorubicin, stronger effect = lower value
[10] = H69AR cells, compound alone cytotoxicity

Chain of Receptor tyrosine-protein kinase erbB-2 (Homo sapiens) (P04626 whole entry, looked up): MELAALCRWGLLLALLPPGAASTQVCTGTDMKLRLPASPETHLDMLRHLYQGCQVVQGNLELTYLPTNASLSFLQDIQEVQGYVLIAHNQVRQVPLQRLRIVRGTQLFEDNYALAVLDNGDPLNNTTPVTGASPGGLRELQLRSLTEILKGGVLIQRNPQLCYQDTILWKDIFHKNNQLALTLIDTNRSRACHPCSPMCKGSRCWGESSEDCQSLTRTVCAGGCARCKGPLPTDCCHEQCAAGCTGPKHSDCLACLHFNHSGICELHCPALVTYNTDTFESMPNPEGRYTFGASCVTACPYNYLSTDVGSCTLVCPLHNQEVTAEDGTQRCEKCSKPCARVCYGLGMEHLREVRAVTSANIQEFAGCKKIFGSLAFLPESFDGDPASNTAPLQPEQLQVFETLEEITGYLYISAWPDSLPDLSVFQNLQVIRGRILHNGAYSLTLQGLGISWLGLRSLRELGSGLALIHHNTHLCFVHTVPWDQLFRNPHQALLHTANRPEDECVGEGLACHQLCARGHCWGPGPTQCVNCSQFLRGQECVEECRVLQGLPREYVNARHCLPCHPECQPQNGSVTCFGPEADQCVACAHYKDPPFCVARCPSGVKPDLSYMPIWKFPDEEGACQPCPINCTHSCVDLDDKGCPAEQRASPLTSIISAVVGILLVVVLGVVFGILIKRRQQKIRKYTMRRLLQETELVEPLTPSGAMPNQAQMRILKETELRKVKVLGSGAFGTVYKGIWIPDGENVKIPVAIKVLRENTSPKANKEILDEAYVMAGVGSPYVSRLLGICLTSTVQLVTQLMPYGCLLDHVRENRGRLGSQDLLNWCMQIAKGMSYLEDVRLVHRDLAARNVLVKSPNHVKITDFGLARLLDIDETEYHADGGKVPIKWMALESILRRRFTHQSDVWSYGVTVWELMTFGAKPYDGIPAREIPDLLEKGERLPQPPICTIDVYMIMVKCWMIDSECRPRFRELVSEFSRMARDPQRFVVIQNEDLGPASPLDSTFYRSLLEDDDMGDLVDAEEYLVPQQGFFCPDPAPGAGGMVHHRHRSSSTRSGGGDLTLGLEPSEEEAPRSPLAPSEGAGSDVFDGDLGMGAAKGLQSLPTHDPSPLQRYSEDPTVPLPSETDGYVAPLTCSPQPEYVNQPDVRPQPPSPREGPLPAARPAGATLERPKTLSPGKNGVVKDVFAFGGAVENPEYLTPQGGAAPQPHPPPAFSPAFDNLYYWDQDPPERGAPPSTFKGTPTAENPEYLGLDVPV

| Compound | viability [1] | Her2 level [2] | viability [3] | viability [4] | viability [5] | differential viability (reversal) ([6]; H69AR cells + 2 uM doxorubicin) | viability [6, 9] | viability [6, 10] | inhibition [7] | inhibition [8] |
| --- | --- | --- | --- | --- | --- | --- | --- | --- | --- | --- |
| CCNC(=O)COc1ccc(Br)cc1Cl | 96% | 91% (inactive) | 96% (inactive) | 92.1% (inactive) | 93.2% (inactive) | -4.36% (inactive) | 97.6% | 93.2% | -5% (inactive) | -1.9% (inactive) |
| CN(C)/C=N/c1ncnc2c1cnn2-c1ccc(C(F)(F)F)cn1 | 108% | 100% (inactive) | 108% (inactive) | 104% (inactive) | 81.8% (inactive) | -0.51% (inactive) | 82.3% | 81.8% | -4.42% (inactive) | -4.29% (inactive) |
| Cc1ccc(S(=O)(=O)NCC(=O)N(CC(=O)NCc2ccccc2)CC2CCCO2)cc1 (stereo not given) | 110% | 91.5% (inactive) | 110% (inactive) | 108% (inactive) | 104% (inactive) | 17.9% (inactive) | 86.2% | 104% | -3.65% (inactive) | 3.49% (inactive) |
| Cc1c[nH]c2cccc(OCC(O)CNC(C)(C)C)c12 (stereo not given) | 91.5% | 96% (inactive) | 91.5% (inactive) | 100% (inactive) | 88.3% (inactive) | 0.28% (inactive) | 88% | 88.3% | -3.6% (inactive) | 17.8% (inactive) |
| COc1ccc(-c2cc(C(F)(F)F)nc(SCCC(=O)N3CCOCC3)n2)cc1 | 116% | 90.5% (inactive) | 116% (inactive) | 94.1% (inactive) | 90% (inactive) | 3.6% (inactive) | 86.4% | 90% | -1.71% (inactive) | 2.46% (inactive) |
| Cc1csc(SCC(=O)NC(=O)NCc2ccccc2)n1 | 108% | 90.5% (inactive) | 108% (inactive) | 103% (inactive) | 95.2% (inactive) | -0.125% (inactive) | 95.3% | 95.2% | -6.67% (inactive) | 2.3% (inactive) |
| N#Cc1nc(COc2ccccc2)oc1NCCCn1ccnc1 | 104% | 103% (inactive) | 104% (inactive) | 96.5% (inactive) | 112% (inactive) | 5.22% (inactive) | 107% | 112% | -0.39% (inactive) | 5.56% (inactive) |
| Cc1c(C(=O)O)oc2ccc(S(=O)(=O)NCc3ccccc3)cc12 | 105% | 113% (inactive) | 105% (inactive) | 113% (inactive) | 106% (inactive) | 0.815% (inactive) | 105% | 106% | -3.42% (inactive) | -6.51% (inactive) |
| COc1ccc2cc(C(=O)NCc3ccco3)c(=Nc3ccc(C(=O)O)cc3)oc2c1 | 68% | 83% (inactive) | 68% (inactive) | 77.4% (inactive) | 55% (inactive) | -14.1% (inactive) | 69.1% | 55% | -5% (inactive) | -1% (inactive) |
| CCOc1ccc(CSC(CC(=O)O)C(=O)O)cc1 (stereo not given) | 90% | 83.5% (inactive) | 90% (inactive) | 84.1% (inactive) | 84.2% (inactive) | -2.67% (inactive) | 86.8% | 84.2% | -3.29% (inactive) | 0.55% (inactive) |
| Cc1ccc(-c2nn3c(=O)c(C)nnc3s2)cc1 | 112% | 112% (inactive) | 112% (inactive) | 112% (inactive) | 104% (inactive) | 12.8% (inactive) | 90.9% | 104% | -2.97% (inactive) | -5% (inactive) |
| Cc1ccc(C(c2nnnn2CCC(C)C)N2CCN(C)CC2)cc1 (stereo not given) | 90.5% | 84% (inactive) | 90.5% (inactive) | 97.9% (inactive) | 98.8% (inactive) | 5.6% (inactive) | 93.2% | 98.8% | -6.67% (inactive) | 1.97% (inactive) |
| Cc1cccc(C2CC(c3ccc(Br)cc3)Nc3nc(N)nn32)c1 (stereo not given) | 92.5% | 94% (inactive) | 92.5% (inactive) | 72.6% (inactive) | 87.6% (inactive) | -14.7% (inactive) | 102% | 87.6% | -4.4% (inactive) | 2.33% (inactive) |
| O=C(CN1C(=O)CSC1=O)Nc1ccc(N2CCOCC2)cc1 | 96.5% | 122% (inactive) | 96.5% (inactive) | 88.1% (inactive) | 101% (inactive) | 5.88% (inactive) | 94.7% | 101% | 1.07% (inactive) | 16.4% (inactive) |
| Cc1csc(NC(=O)CCCSc2nc3ccccc3s2)n1 | 100% | 71% (inactive) | 100% (inactive) | 62.9% (inactive) | 96% (inactive) | 0.115% (inactive) | 95.9% | 96% | -5.87% (inactive) | 5.57% (inactive) |
| COCc1cc(C)c2c(N)c(C#N)sc2n1 | 88% | 100% (inactive) | 88% (inactive) | 91.5% (inactive) | 99.6% (inactive) | 15.3% (inactive) | 84.3% | 99.6% | -1.32% (inactive) | -2.55% (inactive) |
| COc1ccc(CNc2ccc(C(=O)O)cc2)cc1 | 102% | 87% (inactive) | 102% (inactive) | 93% (inactive) | 91.7% (inactive) | 4.9% (inactive) | 86.8% | 91.7% | -3.87% (inactive) | 8.55% (inactive) |
| O=C(CNS(=O)(=O)c1ccc(Br)s1)N1CCCC1 | 118% | 115% (inactive) | 118% (inactive) | 98.7% (inactive) | 99.9% (inactive) | 9.79% (inactive) | 90.1% | 99.9% | -2.11% (inactive) | 6.89% (inactive) |
| Cc1ccc(-c2cc(C(F)(F)F)n3ncc(C(=O)O)c3n2)cc1 | 91% | 90.5% (inactive) | 91% (inactive) | 113% (inactive) | 99.7% (inactive) | 7.33% (inactive) | 92.4% | 99.7% | -7.87% (inactive) | 0.48% (inactive) |
| Cc1nnc(SCC(=O)N2c3ccccc3CC2C)s1 (stereo not given) | 105% | 106% (inactive) | 105% (inactive) | 99.3% (inactive) | 92% (inactive) | -0.71% (inactive) | 92.7% | 92% | -1.73% (inactive) | 0.81% (inactive) |
| CCN1CCN(CCCNC(=O)c2cn(CCOC)c(=O)c3c2c2ccccc2n3C)CC1 | 121% | 122% (inactive) | 121% (inactive) | 96.4% (inactive) | 97.2% (inactive) | 6.88% (inactive) | 90.3% | 97.2% | -2.11% (inactive) | -3.82% (inactive) |
| CC(=O)NCCn1ccc2ccccc21 | 117% | 106% (inactive) | 117% (inactive) | 96.4% (inactive) | 91.7% (inactive) | -3.84% (inactive) | 95.5% | 91.7% | -4.13% (inactive) | 3.93% (inactive) |
| CC1=Nn2c(nnc2-c2ccccn2)SC1 | 94% | 104% (inactive) | 94% (inactive) | 88.7% (inactive) | 99.5% (inactive) | 11.3% (inactive) | 88.2% | 99.5% | -4.4% (inactive) | -1.9% (inactive) |
| COc1ccc2c(c1)CCc1c(C(=O)NCc3cccnc3)noc1-2 | 97.5% | 95.5% (inactive) | 97.5% (inactive) | 102% (inactive) | 103% (inactive) | 17.7% (inactive) | 85.3% | 103% | -1.71% (inactive) | 0.55% (inactive) |
| CCOC(=O)CSc1nnc(-c2ccccc2OC)o1 | 116% | 96% (inactive) | 116% (inactive) | 80.2% (inactive) | 94.8% (inactive) | -11% (inactive) | 106% | 94.8% | -6.44% (inactive) | -6.51% (inactive) |
| c1ccc(CNc2c3c(nc4ncnn24)CCCC3)nc1 | 95.5% | 83.5% (inactive) | 95.5% (inactive) | 109% (inactive) | 85.2% (inactive) | -4.29% (inactive) | 89.5% | 85.2% | -5.34% (inactive) | -3.33% (inactive) |
| CN(C)CCCN1C(=O)c2oc3ccccc3c(=O)c2C1c1cccs1 (stereo not given) | 110% | 93.5% (inactive) | 110% (inactive) | 99% (inactive) | 86.1% (inactive) | 5.31% (inactive) | 80.8% | 86.1% | -1.95% (inactive) | 1.67% (inactive) |
| O=c1cc(NCc2ccccc2)nc2n1CCCS2 | 103% | 98% (inactive) | 103% (inactive) | 104% (inactive) | 92.1% (inactive) | 0.29% (inactive) | 91.8% | 92.1% | -3.68% (inactive) | -5.71% (inactive) |
| Cc1cc(-c2nc3ncccc3o2)ccc1N | 99% | 76.5% (inactive) | 99% (inactive) | 92.6% (inactive) | 90.4% (inactive) | 6.33% (inactive) | 84% | 90.4% | -2.37% (inactive) | 11% (inactive) |

Reference: PubChem BioAssay
